Results on 13 molecules are retold here after paper PMC4085996 (ChemMedChem, 2014).

In data set [1] the test system is HIV-1 NL4-3 (wild-type) virus. In words: microbe, parasite or virus in culture. In kind it is cell-based. The conditions noted are these: read-out: EC50 (NL4-3 infection of TZM-bl cells); mean ± SD, at least three independent experiments.
The next data set deals with TZM-bl cells. In words: CytoTox-Glo cytotoxicity assay. The conditions noted are these: one day, average of two independent tests. In kind it is cell-based. Summed up:
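Run alongside the antiviral assays. TZM-bl cells were cultured for one day with graded concentrations of test compound. Percent viable cells was determined with the CytoTox-Glo kit according to the manufacturer's protocol.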

Usually EC50 stands for the concentration giving half of the maximal effect. As usually defined, the CC50 is the concentration giving 50% cytotoxicity. A high value points to better tolerance by the cells. Take `N#Cc1ccc(Nc2nc(Oc3c(F)cc(Br)cc3F)ccc2N)cc1` [6b]: in data set [1], the EC50 stood at 7.43 ± 1.1 nM. The same molecule returned a CC50 with TZM-bl cells of over 9590 nM. On the same counts, the results for `N#Cc1ccc(Nc2nc(Oc3c(F)cc(CO)cc3F)ccc2N)cc1` [6c, N^2-(4′-Cyanophenyl)amino-6-(2”,6”-difluoro-4”-hydroxymethyl)phenoxypyridine-3-amine] are 57.1 ± 9.2 nM and over 27200 nM. As to `CC(=O)OCc1cc(F)c(Oc2ccc(N)c(Nc3ccc(C#N)cc3)n2)c(F)c1` [6d, N^2-(4′-Cyanophenyl)amino-6-(2”,6”-difluoro-4”-acetoxymethyl)phenoxypyridin-3-amine], the EC50 in data set [1] was 290 ± 46 nM. For `N#Cc1ccc(Nc2nc(Oc3c(F)cc(C=NO)cc3F)ccc2N)cc1` [6e, N^2-(4′-Cyanophenyl)amino-6-(2”,6”-difluoro-4”-(hydroxyimino)methyl)phenoxy pyridin-3-amine], the EC50 in data set [1] stood at 261 ± 55.1 nM. This molecule also registered a CC50 with TZM-bl cells of over 26200 nM. On the same counts, the results for `N#Cc1ccc(Nc2nc(Oc3c(F)cc(C#N)cc3F)ccc2N)cc1` [6f, N^2-(4′-Cyanophenyl)amino-6-(2”,6”-difluoro-4”-cyano)phenoxypyridin-3-amine] are 5.16 ± 1.57 nM and over 9390 nM.

With `N#C/C(=C\c1cc(F)c(Oc2ccc(N)c(Nc3ccc(C#N)cc3)n2)c(F)c1)C(N)=O` [6h, (E)-6-[4”-(3-Amino-2-cyano-3-oxoprop-1-enyl)-2”,6”-difluoro]phenoxy-N^2-(4′-cyanophenyl)pyridin-2,3-diamine], in data set [1], the EC50 turned out to be 370 ± 59 nM. In the data set on TZM-bl cells, this molecule yielded a half-maximal cytotoxic concentration (CC50) of 15800 nM. On the same counts, the results for `CC(=O)CCc1cc(F)c(Oc2ccc(N)c(Nc3ccc(C#N)cc3)n2)c(F)c1` [6i, N^2-(4′-Cyanophenyl)amino-6-(2”,6”-difluoro-4”-(3-oxobutyl)phenoxy)pyridin-3-amine] are 4.66 ± 0.95 nM and over 9800 nM. On the same counts, the results for `CCCOC(=O)c1cc(F)c(Oc2ccc(N)c(Nc3ccc(C#N)cc3)n2)c(F)c1` [6j, N^2-(4′-Cyanophenyl)amino-6-(2”,6”-difluoro-4”-propylcarbmethoxy)phenoxypyr idin-3-amine] are 99 ± 19 nM and 15300 nM. On the same counts, the results for `N#Cc1ccc(Nc2nc(Oc3c(F)cc(/C=C/C(N)=O)cc3F)ccc2N)cc1` [6k, (E)-N^2-(4′-Cyanophenyl)amino-6-(2”,6”-difluoro-4”-(2-carbamoyl)vinyl)phenoxy pyridin-3-amine] are 614 ± 118 nM and over 24600 nM. Take `N#CCCc1cc(F)c(Oc2ccc(N)c(Nc3ccc(C#N)cc3)n2)c(F)c1` [6l, 6-(4”-(2-Cyanoethyl)-2”,6”-difluoro)phenoxy-N^2-(4′-cyanophenyl)aminopyridin-3-amine]: in data set [1], the 50% effective concentration (EC50) came to 2.81 ± 0.59 nM. Moreover, the CC50 with TZM-bl cells was over 10200 nM. Take `N#Cc1ccc(Nc2nc(Oc3c(F)cc(CCCO)cc3F)ccc2N)cc1` [6n, N^2-(4′-Cyanophenyl)amino-6-(2”,6”-difluoro-4”-(3-hydroxypropyl)phenoxy) pyridin-3-amine]: the EC50 in data set [1] amounted to 48 ± 9.8 nM. Moreover, in the data set on TZM-bl cells, the half-maximal cytotoxic concentration (CC50) was over 25200 nM.

In the case of `COc1cc(/C=C/C#N)ccc1Oc1ccc(N)c(Nc2ccc(C#N)cc2)n1` [8e, (E)-N^2-(4′-Cyanophenyl)amino-6-(2”-methoxy-4”-cyanovinyl)phenoxypyridin-3-amine], the EC50 in data set [1] was 16.7 ± 4.33 nM. Also, the CC50 with TZM-bl cells was over 20600 nM. On the same counts, the results for “N^2-(4′-Cyanophenyl)amino-6-(4”-(2-cyano)propylcarbamoyl-2”,6”-difluoro)phen oxypyridin-3-amine [6m]” are 350 ± 52 nM and 15100 nM.
